RGS4 act: RGS4 potentiators or activators, primary screen, cell-based, HEK293 M3R inducible RGS4, calcium flux | carbachol calcium flux Fluo4; hits give low values | B-score at 10 µM | 0.92% of 310,000 active | AID 463111, 2010;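 active = B-score of the integrated calcium signal more than 4 SD below the library mean, with starting fluorescence not abnormally high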;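 also: negative B-score means reduced calcium response which marks RGS4 activation or potentiation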
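System – HEK293 FlpIn-TREx cells, stable M3R, doxycycline-inducible RGS4 · Reagent – ECmax carbachol challenge · Times – compound preincubation 20 min at room temperature before agonist · Technique – Fluo4 fluorescence kinetic imaging of calcium · Measure – B score of integrated Fluo4 ratio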
MrgX1 agonist: agonists of human MrgX1 receptor, primary screen, HEK293 cells, Fluo-4 calcium flux; Mas-related G-protein coupled receptor member X1 (Homo sapiens), Q96LB2; Fluo-4 calcium fluorescence, agonist mode; hits give high values; B-score at 10 µM; 0.44% of 310,000 active;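 active = calcium response B-score plate-corrected fluorescence ratio at least 3 library SD, with starting fluorescence B-score inside 5 SD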
Target sequence (Q96LB2 whole entry, looked up): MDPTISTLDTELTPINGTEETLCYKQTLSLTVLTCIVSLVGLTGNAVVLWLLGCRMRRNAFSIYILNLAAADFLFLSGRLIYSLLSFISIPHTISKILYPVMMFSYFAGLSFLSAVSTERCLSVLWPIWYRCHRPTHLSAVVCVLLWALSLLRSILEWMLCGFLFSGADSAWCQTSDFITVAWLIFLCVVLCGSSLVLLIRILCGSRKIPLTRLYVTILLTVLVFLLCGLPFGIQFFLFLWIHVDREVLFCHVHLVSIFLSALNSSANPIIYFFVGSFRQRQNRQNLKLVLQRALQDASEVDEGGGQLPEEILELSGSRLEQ
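System: HEK293 cells stably expressing human MrgX1 receptor; Dosing: test compound in the initial addition of three; Schedule: overnight plating, then 30 min 37 °C plus 30 min room-temperature dye loading; Detection: kinetic calcium dye fluorescence, Fluo-4 NW; Controls: per-plate positive and negative controls for Z′ factor.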
MrgX1 antagonist: antagonists of human MrgX1 receptor, primary screen, HEK293 cells, Fluo-4 calcium flux; BAM8-22 antagonism; hits give low values; B-score at 10 µM; 1.3% of 310,000 active;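 active = calcium-response B-score plate-corrected more than 3 library SD below zero, starting fluorescence within 5 deviations, no agonist response on first addition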;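 also: peak minus trough fluorescence over baseline after final BAM8-22 challenge near maximal dose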
MrgX1 PAM: positive allosteric modulators of MrgX1, primary screen, HEK293 cells, Fluo-4 calcium flux; 0.63% of 310,000 active; AID 588675, 2011; B-score at 10 µM; Mas-related G-protein coupled receptor member X1 (Homo sapiens), Q96LB2; FDSS; hits give high values;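 active = plate-corrected calcium response at least 3 library SD above typical, normal starting fluorescence, not activating the receptor alone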;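 also: compound read alongside a low EC10 to EC30 dose of BAM8-22 agonist; peak minus trough fluorescence over baseline measured at the second addition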
RGS4 inh: RGS4 inhibitors, primary screen, cell-based, HEK293 M3R inducible RGS4, calcium flux | Fluo-4 calcium flux; hits give high values; triggered by carbachol at its EC20 | B-score at 10 µM | 0.45% of 310,000 active | AID 463165, 2010;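 active = B-score, a plate-corrected calcium signal, over three deviations above library mean, with baseline fluorescence within five deviations of library mean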;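 also: RGS4 expression induced by doxycycline in cells with stable M3 receptor; B-score is computed from the integrated fluorescence ratio over baseline after carbachol; higher B-score means a larger calcium signal and so more RGS4 inhibition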
Target sequence (P49798 whole entry, looked up): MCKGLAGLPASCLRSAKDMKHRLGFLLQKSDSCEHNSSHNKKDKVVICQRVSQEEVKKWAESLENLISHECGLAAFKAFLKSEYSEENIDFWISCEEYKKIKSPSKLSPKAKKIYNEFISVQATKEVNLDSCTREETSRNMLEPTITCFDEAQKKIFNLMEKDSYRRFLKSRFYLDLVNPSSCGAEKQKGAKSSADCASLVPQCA
Numbers without * were called inactive; i = inactive; / = no result shown. The list is not random: actives were taken first. Their share in the collection is about 3.5%.

SMILES | RGS4 act | MrgX1 agonist | MrgX1 antagonist | MrgX1 PAM | RGS4 inh
Cc1ccc(CNc2ccc3c(c2)OCO3)cc1 | i | 29* | i | i | i
c1ccc(C2OC3c4cccc5cccc(c45)C3N2c2ccccc2)cc1 (centres undefined) | i | 34* | i | i | i
COc1cccc(-c2c(C(=O)N/N=C/c3ccc(C)s3)nnn2-c2nonc2N)c1 | i | i | i | i | i
CCN(CC)N=Nc1ccc(C(=O)O)cc1 | i | i | -5.5* | i | i
Cc1cccc(-c2nc(C#N)c(NCc3ccco3)o2)c1 | i | i | i | i | i
CCc1ccc(-c2nc(SCC(=O)N(CCOC)c3c(N)n(Cc4ccccc4)c(=O)[nH]c3=O)n[nH]2)cc1 | i | i | i | i | i
O=C(c1cccc(S(=O)(=O)N2CCCC2)c1)c1nnc(-c2ccncc2)o1 | i | i | i | i | i
CCC(=O)NC1=C(Nc2ccc(N)cc2)C(=O)c2ccccc2C1=O | i | i | i | i | i
Cc1ccc(N2C(=S)SC3CS(=O)(=O)CC32)cc1 (centres undefined) | i | i | -5.5* | i | i
O=C(COc1ccc(CO)cc1)Nc1ccc(F)cc1 | i | i | i | i | i
COc1ccc(CC(=O)O/N=C(\N)Cc2ccc(OC)cc2)cc1 | i | i | i | i | i
Cc1nnc(SCCOC(N)=O)n1C | i | / | / | / | i
Cc1ccc(S(=O)(=O)/N=C2/NC(=O)/C(=C/c3cccnc3)S2)cc1 | i | 31* | i | i | i
CN(C)c1ccc(/C=C/c2nc3ccccc3s2)cc1 | -7.5* | i | -6.3* | i | i
CC(=O)Nc1sc2c(c1-c1nc3ccccc3s1)CCN(C(C)C)C2 | / | 27* | i | i | /
O=C1ON=C(c2ccccc2)/C1=C\c1ccco1 | i | i | i | i | i
CCN(CC)C(=O)N1c2ccccc2C=Cc2ccccc21 | i | i | i | i | i
CC(=O)N1N=C(c2ccncc2)CC1c1ccccc1O (centres undefined) | i | i | -7.5* | i | i
CNS(=O)(=O)c1cccc(C(=O)OCC(=O)NC2CCCC2)c1 | i | i | i | i | i
CCc1ccc(CNc2ccc3c(c2)ncn3C(C)(C)C)cc1 | i | i | i | i | i
Cc1ccc(N2C(=O)C3C=NNC3C2=O)cc1 (centres undefined) | i | i | -5* | i | i
Cc1nc2ccc(NC(=O)N3CCCCC3)cc2s1 | i | i | i | i | i
N#C/C(=C\c1c(Cl)cccc1Cl)c1nc2ccccc2[nH]1 | i | i | i | 8.7* | i
Cc1ccc(CCN2CC(C(=O)NCCCOC(C)C)CC2=O)cc1 (centres undefined) | i | i | -4.5* | i | i
CC(C)Oc1ccc(C(=O)NC2CCCCC2)cc1 | i | i | i | i | i
SMILES | RGS4 act | MrgX1 agonist | MrgX1 antagonist | MrgX1 PAM | RGS4 inh
CC1CCC(C(C)C)C(OC(=O)Cn2c(-c3ccc(F)cc3)[n+](C)c3ccccc32)C1 (centres undefined) | / | i | -5.8* | i | /
CCn1c(=NC(=O)CS(=O)(=O)c2ccc(C)cc2)sc2cccc(OC)c21 | i | i | i | i | i
Cc1cc(C(=O)COc2ccccc2[N+](=O)[O-])c(C)n1C1CC1 | i | i | i | i | i
COc1ccc(C)cc1-n1c(SCC(=O)Nc2cc(C)on2)nc2ccccc2c1=O | i | i | i | i | i
COc1cccc(CNC(=O)c2ccc3c(c2)N(C)CCS3)c1OC | i | i | i | i | i
Cc1nccn1CC(O)COc1ccc([N+](=O)[O-])cc1 (centres undefined) | i | i | i | i | i
C=CCN1C=CC=C/C1=C1\SC(=S)N(C)C1=O | -8.3* | i | i | i | i
CCn1c(CC(=O)Nc2ccc(C)cc2)nnc1SCC(=O)NCCc1ccccc1 | i | i | -5.5* | i | i
CCCCCOC(=O)c1ccc(OC(=O)c2cncc(Br)c2)cc1 | i | i | i | i | i
Cc1ccc(S(=O)(=O)C2C(=O)N(C)C3(C)CC2c2ccccc2O3)cc1C (centres undefined) | i | i | i | i | i
COc1cccc(C(=O)Nc2nc(-c3ccc4c(c3)OCO4)cs2)c1 | i | i | i | i | i
CC1=CC(=C(C#N)c2nc3ccccc3s2)C=C(C)N1Cc1ccco1 | -7.6* | i | i | i | i
O=C(NC(Nc1nc2ccc([N+](=O)[O-])cc2s1)(C(F)(F)F)C(F)(F)F)c1ccccc1Cl | i | i | -5.5* | i | i
O=C(Nc1ccccc1)Nc1ccccc1NS(=O)(=O)c1cccs1 | i | i | i | i | i
Cc1cccc(OC(=O)Cn2c(C(F)(F)F)nc3ccccc32)c1 | i | i | i | i | i
CC(=O)c1cccc(NC(=O)NC2CC3CCCC(C2)N3CC(C)C)c1 (centres undefined) | i | i | i | i | i
COC(=O)[C@]1(Cc2ccccc2)N[C@H](c2ccc(-c3cccc(Cl)c3)cc2)[C@@H]2C(=O)N(C)C(=O)[C@@H]21 | i | i | i | i | i
COc1cc(S(=O)(=O)Nc2ccc(C)cc2)ccc1N=Cc1c(C)c(C#N)c(=O)n(C)c1O | -8.6* | i | i | i | i
CCOc1ccccc1N1C(=O)CC(Nc2ccc(N3CCOCC3)cc2)C1=O (centres undefined) | i | i | -4.5* | i | i
O=C(CCSc1ccc(Br)cc1)c1ccc(O)cc1 | i | i | i | i | i
